Data set [1] concerns the target Lipoprotein lipase (Bos taurus) (UniProt P11151). Put plainly: Inhibition of Lipoprotein lipase in vitro.
The target in data set [2] is Phospholipid-transporting ATPase ABCA1 (Mus musculus, UniProt P41233). Put plainly: Induction of ABCA1-mediated [3H]cholesterol efflux in mouse RAW 264.7 macrophages after 24 hrs.
For data set [3], the system named is Mus musculus. Put plainly: Effect on triglyceride level in C57/BL6 mouse at 20 mg/kg, sc after 1 hr. The note with it: C57Bl/6. Type of data set: functional, organism-based. Further details: dose 20 mg/kg. The procedure, abridged: (§1)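 Male C57Bl/6 mice (≥12 weeks, chow-fed) given peptide subcutaneously in 50 mM mannitol/PBS vehicle. Serum was collected by cardiac puncture at 1 or 3 h, clotted 1 h at room temperature and spun at 10,000g. Serum triglyceride was measured by enzymatic colorimetric assay, with 3–5 animals per dose and time point.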

The test system of data set [4] is Mus musculus. Put plainly: Effect on triglyceride level in C57/BL6 mouse at 20 mg/kg, sc after 3 hrs. Type of data set: functional, organism-based. Also noted: dose 20 mg/kg. As to conditions: C57Bl/6. An outline of the steps:
as §1

In data set [5] the test system is Mus musculus. Description: Effect on triglyceride level in C57/BL6 mouse at 60 mg/kg, sc after 1 hr. Type of data set: functional, organism-based. Further details: dose 60 mg/kg. As to conditions: C57Bl/6. The procedure, abridged:
as §1

The nature of data set [6]: Plasma concentration in C57/BL6 mouse at 60 mg/kg, sc after 3 hrs. Type of data set: ADME, organism-based, C57Bl/6. Also noted: dose 60 mg/kg, route subcutaneous. The procedure, abridged: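 Male C57Bl/6 mice were dosed subcutaneously with peptide in 50 mM mannitol/PBS. Serum was taken by cardiac puncture, and peptide was measured by LC–MS/MS after acetonitrile protein precipitation.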

The test system of data set [7] is Plasma. Put plainly: Induction of pre-beta HDL formation in human plasma after 2 hrs by ELISA. Type of data set: functional, cell-free. An outline of the steps:
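Increasing peptide concentrations were incubated with normal human plasma at 37 °C for 2 h. Pre-β HDL was quantified by a commercial human pre-β HDL ELISA.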
On the technique in general: An ELISA detects its analyte on a solid surface through an enzyme-linked reagent.

Active and inactive are the calls of the source. The rule behind the calls is not given here. *1 amine or outer side, *2 acyl side, *3 side chain or, on linkers, in order; H or OH if unused. Where a SMILES comes first, the peptide text is derived from it. [ ]: non-standard residue; d: D form. Gly(oct-7-en-1-yl) = C=CCCCCCC[C@H](N)C(=O)O; Ala(5-hexenyl) = C=CCCCCC[C@H](N)C(=O)O; dNle(6-vinyl) = C=CCCCC[C@@H](N)C(=O)O; Gly(octyl) = CCCCCCCC[C@H](N)C(=O)O; X1 = CCCCCCC[C@H](N[*:1])C(=O)[*:2] A value given as a limit tells only on which side of the number the result lay.

As usually defined, the IC50 is the point on the concentration scale where inhibition reaches its midpoint. A higher IC50 goes with weaker potency. A word on the EC50: it is the concentration that produces a half-maximal response.

Chain of Phospholipid-transporting ATPase ABCA1 (P41233 whole entry): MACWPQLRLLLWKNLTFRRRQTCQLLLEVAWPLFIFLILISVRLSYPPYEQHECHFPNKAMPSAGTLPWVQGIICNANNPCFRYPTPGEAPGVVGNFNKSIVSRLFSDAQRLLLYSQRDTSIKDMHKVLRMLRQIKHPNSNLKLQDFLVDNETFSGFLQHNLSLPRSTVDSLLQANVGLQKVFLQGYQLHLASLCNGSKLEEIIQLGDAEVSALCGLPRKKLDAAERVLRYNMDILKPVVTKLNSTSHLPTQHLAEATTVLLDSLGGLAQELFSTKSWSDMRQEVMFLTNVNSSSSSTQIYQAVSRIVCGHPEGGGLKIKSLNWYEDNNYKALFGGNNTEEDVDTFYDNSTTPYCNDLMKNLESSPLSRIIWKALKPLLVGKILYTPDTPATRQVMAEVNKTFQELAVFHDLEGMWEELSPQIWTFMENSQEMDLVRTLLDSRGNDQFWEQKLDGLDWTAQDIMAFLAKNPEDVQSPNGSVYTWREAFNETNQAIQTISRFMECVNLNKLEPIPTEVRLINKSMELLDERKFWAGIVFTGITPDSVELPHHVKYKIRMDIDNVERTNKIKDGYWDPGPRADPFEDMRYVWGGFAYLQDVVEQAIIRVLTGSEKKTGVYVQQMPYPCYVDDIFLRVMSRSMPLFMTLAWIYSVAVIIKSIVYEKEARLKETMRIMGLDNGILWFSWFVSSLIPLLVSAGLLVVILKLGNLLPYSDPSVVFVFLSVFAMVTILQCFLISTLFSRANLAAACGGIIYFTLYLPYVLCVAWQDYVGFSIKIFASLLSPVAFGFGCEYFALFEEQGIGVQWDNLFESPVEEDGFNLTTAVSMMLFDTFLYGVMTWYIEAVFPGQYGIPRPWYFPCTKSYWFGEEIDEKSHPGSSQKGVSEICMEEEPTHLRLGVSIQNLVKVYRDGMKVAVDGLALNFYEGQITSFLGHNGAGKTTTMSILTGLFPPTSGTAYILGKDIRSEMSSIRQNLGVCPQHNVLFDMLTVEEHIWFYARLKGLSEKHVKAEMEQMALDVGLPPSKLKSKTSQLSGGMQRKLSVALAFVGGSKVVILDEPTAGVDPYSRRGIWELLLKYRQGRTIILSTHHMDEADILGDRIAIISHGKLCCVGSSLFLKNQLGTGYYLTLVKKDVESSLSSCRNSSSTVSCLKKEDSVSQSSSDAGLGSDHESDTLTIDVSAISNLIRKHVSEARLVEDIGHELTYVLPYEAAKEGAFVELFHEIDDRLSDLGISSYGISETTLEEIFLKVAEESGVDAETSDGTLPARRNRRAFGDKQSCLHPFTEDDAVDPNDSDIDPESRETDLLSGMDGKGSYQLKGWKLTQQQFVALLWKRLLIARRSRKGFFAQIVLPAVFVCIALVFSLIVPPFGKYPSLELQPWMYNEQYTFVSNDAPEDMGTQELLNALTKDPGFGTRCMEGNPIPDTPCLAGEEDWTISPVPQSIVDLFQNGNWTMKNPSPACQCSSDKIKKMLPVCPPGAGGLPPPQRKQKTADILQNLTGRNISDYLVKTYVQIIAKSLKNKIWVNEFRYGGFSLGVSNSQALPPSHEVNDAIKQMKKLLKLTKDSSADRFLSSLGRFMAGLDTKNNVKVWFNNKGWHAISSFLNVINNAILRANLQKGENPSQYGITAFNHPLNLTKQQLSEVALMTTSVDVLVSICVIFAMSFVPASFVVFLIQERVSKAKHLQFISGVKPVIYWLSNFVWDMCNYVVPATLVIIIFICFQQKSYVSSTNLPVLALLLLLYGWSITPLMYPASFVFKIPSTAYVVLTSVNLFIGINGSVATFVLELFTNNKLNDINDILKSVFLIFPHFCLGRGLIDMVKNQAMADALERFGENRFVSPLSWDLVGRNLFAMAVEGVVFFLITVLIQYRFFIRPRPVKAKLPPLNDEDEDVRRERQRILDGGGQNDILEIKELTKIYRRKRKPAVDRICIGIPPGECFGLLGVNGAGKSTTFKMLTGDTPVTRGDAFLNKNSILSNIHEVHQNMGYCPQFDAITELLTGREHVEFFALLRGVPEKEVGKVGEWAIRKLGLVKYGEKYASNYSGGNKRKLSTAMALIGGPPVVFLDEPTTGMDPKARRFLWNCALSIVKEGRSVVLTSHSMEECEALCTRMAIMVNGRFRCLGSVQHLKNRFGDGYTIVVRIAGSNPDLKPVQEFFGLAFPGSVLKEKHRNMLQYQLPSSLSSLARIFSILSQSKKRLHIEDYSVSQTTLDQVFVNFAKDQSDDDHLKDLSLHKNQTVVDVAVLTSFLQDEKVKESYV

As to `CC(=O)N[C@H](CC(=O)O)C(=O)N[C@H](Cc1c[nH]c2ccccc12)C(=O)N[C@H](Cc1ccccc1)C(=O)N[C@H](CCCCN)C(=O)N[C@H](C)C(=O)N[C@H](Cc1ccccc1)C(=O)N[C@H](Cc1ccc(O)cc1)C(=O)N[C@H](CC(=O)O)C(=O)N[C@H](CCCCN)C(=O)N[C@@H](C(=O)N[C@H](C)C(=O)N[C@H](CCC(=O)O)C(=O)N[C@H](CCCCN)C(=O)N[C@H](Cc1ccccc1)C(=O)N[C@H](CCCCN)C(=O)N[C@H](CCC(=O)O)C(=O)N[C@H](C)C(=O)N[C@H](Cc1ccccc1)C(N)=O)C(C)C` (Ac-[dD][dW][dF][dK][dA][dF][dY][dD][dK][dV][dA][dE][dK][dF][dK][dE][dA][dF]-NH2), the IC50 in data set [1] is 24 µM. The same compound returned an EC50 in data set [2] of 2000 nM.

On to `CCCCCCC[C@H](NC(=O)[C@H](CCC(=O)O)NC(=O)[C@H](CC(N)=O)NC(=O)[C@H](CC(C)C)NC(=O)[C@H](CCCCN)NC(=O)[C@H](CCC(=O)O)NC(=O)[C@H](CCCNC(=N)N)NC(=O)[C@H](CCCCCCC)NC(=O)[C@H](CCC(=O)O)NC(=O)[C@H](CC(=O)O)NC(=O)[C@H](CC(C)C)NC(=O)[C@@H](NC(=O)[C@@H]1CCCN1C(C)=O)C(C)C)C(=O)N[C@@H](CC(C)C)C(=O)N[C@@H](CCC(=O)O)C(=O)N[C@@H](C)C(=O)N[C@@H](CC(C)C)C(=O)N[C@@H](CCCCN)C(=O)N[C@@H](CCC(N)=O)C(=O)N[C@@H](CCCCN)C(=O)N[C@@H](CC(C)C)C(=O)N[C@@H](CCCCN)C(N)=O` (Ac-PVLDE[X1]REKLNE[X1]LEALKQKLK-NH2), for which the result in data set [3], in data set [4] and in data set [5] was inactive. For the same compound, the concentration at 3 h in data set [6] turned out to be 137 µM. Moreover, in data set [1], the IC50 was 44 µM.

`CCCCCCCC[C@H](NC(=O)[C@H](CCC(=O)O)NC(=O)[C@H](CC(N)=O)NC(=O)[C@H](CC(C)C)NC(=O)[C@H](CCCCN)NC(=O)[C@H](CCC(=O)O)NC(=O)[C@H](CCCNC(=N)N)NC(=O)[C@H](Cc1ccccc1)NC(=O)[C@H](CCC(=O)O)NC(=O)[C@H](CC(=O)O)NC(=O)[C@H](CC(C)C)NC(=O)[C@@H](NC(=O)[C@@H]1CCCN1C(C)=O)C(C)C)C(=O)N[C@@H](CC(C)C)C(=O)N[C@@H](CCC(=O)O)C(=O)N[C@@H](C)C(=O)N[C@@H](CC(C)C)C(=O)N[C@@H](CCCCN)C(=O)N[C@@H](CCC(N)=O)C(=O)N[C@@H](CCCCN)C(=O)N[C@@H](CC(C)C)C(=O)N[C@@H](CCCCN)C(N)=O` (Ac-PVLDEFREKLNE[Gly(octyl)]LEALKQKLK-NH2): the Activity result in data set [7] was “Dose-dependent effect”. Besides, the result in data set [3], in data set [4] and in data set [5] was inactive. For the same compound, the IC50 in data set [1] was determined as 88 µM.

On to `C=CCCCCC[C@H](NC(=O)[C@H](CCC(=O)O)NC(=O)[C@H](CC(N)=O)NC(=O)[C@H](CC(C)C)NC(=O)[C@H](CCCCN)NC(=O)[C@H](CCC(=O)O)NC(=O)[C@H](CCCN=C(N)N)NC(=O)[C@@H](CCCCC=C)NC(=O)[C@H](CCC(=O)O)NC(=O)[C@H](CC(=O)O)NC(=O)[C@H](CC(C)C)NC(=O)[C@@H](NC(=O)[C@@H]1CCCN1C(C)=O)C(C)C)C(=O)N[C@@H](CC(C)C)C(=O)N[C@@H](CCC(=O)O)C(=O)N[C@@H](C)C(=O)N[C@@H](CC(C)C)C(=O)N[C@@H](CCCCN)C(=O)N[C@@H](CCC(N)=O)C(=O)N[C@@H](CCCCN)C(=O)N[C@@H](CC(C)C)C(=O)N[C@@H](CCCCN)C(N)=O` (Ac-PVLDE[dNle(6-vinyl)]REKLNE[Ala(5-hexenyl)]LEALKQKLK-NH2), for which the concentration at 3 h in data set [6] worked out at 116 µM. This compound also registered an EC50 in data set [2] of 800 nM.

For the compound `CCCCCCCC[C@H](NC(=O)[C@H](CCC(=O)O)NC(=O)[C@H](CC(N)=O)NC(=O)[C@H](CC(C)C)NC(=O)[C@H](CCCCN)NC(=O)[C@H](CCC(=O)O)NC(=O)[C@H](CCCN=C(N)N)NC(=O)[C@H](Cc1ccccc1)NC(=O)[C@H](CCC(=O)O)NC(=O)[C@H](CC(=O)O)NC(=O)[C@H](CC(C)C)NC(=O)[C@@H](NC(=O)[C@@H]1CCCN1C(C)=O)C(C)C)C(=O)N[C@@H](CC(C)C)C(=O)N[C@@H](CCC(=O)O)C(=O)N[C@@H](C)C(=O)N[C@@H](CC(C)C)C(=O)N[C@@H](CCCCN)C(=O)N[C@@H](CCC(N)=O)C(=O)N[C@@H](CCCCN)C(=O)N[C@@H](CC(C)C)C(=O)N[C@@H](CCCCN)C(N)=O` (Ac-PVLDEFREKLNE[Gly(octyl)]LEALKQKLK-NH2), the concentration at 3 h in data set [6] stood at 188 µM. This compound also gave an EC50 in data set [2] of 700 nM.

`C=CCCCCC[C@H](NC(=O)[C@H](CCC(=O)O)NC(=O)[C@H](CC(N)=O)NC(=O)[C@H](CC(C)C)NC(=O)[C@H](CCCCN)NC(=O)[C@H](CCC(=O)O)NC(=O)[C@H](CCCNC(=N)N)NC(=O)[C@@H](CCCCC=C)NC(=O)[C@H](CCC(=O)O)NC(=O)[C@H](CC(=O)O)NC(=O)[C@H](CC(C)C)NC(=O)[C@@H](NC(=O)[C@@H]1CCCN1C(C)=O)C(C)C)C(=O)N[C@@H](CC(C)C)C(=O)N[C@@H](CCC(=O)O)C(=O)N[C@@H](C)C(=O)N[C@@H](CC(C)C)C(=O)N[C@@H](CCCCN)C(=O)N[C@@H](CCC(N)=O)C(=O)N[C@@H](CCCCN)C(=O)N[C@@H](CC(C)C)C(=O)N[C@@H](CCCCN)C(N)=O` (Ac-PVLDE[dNle(6-vinyl)]REKLNE[Ala(5-hexenyl)]LEALKQKLK-NH2): the Activity result in data set [7] was “Dose-dependent effect”. For the same compound, the outcome in data set [3], in data set [4] and in data set [5] was inactive. In data set [1], the IC50 was determined as 100 µM.

Ac-PVLDEFREKLNEELEALKQKLK-NH2 registered a concentration at 3 h in data set [6] of 0.33 µM. The EC50 in data set [2] was > 100000 nM.

Consider `C=CCCCCCC[C@H](NC(=O)[C@H](CCC(=O)O)NC(=O)[C@H](CC(N)=O)NC(=O)[C@H](CC(C)C)NC(=O)[C@H](CCCCN)NC(=O)[C@H](CCC(=O)O)NC(=O)[C@H](CCCNC(=N)N)NC(=O)[C@H](Cc1ccccc1)NC(=O)[C@H](CCC(=O)O)NC(=O)[C@H](CC(=O)O)NC(=O)[C@H](CC(C)C)NC(=O)[C@@H](NC(=O)[C@@H]1CCCN1C(C)=O)C(C)C)C(=O)N[C@@H](CC(C)C)C(=O)N[C@@H](CCC(=O)O)C(=O)N[C@@H](C)C(=O)N[C@@H](CC(C)C)C(=O)N[C@@H](CCCCN)C(=O)N[C@@H](CCC(N)=O)C(=O)N[C@@H](CCCCN)C(=O)N[C@@H](CC(C)C)C(=O)N[C@@H](CCCCN)C(N)=O` (Ac-PVLDEFREKLNE[Gly(oct-7-en-1-yl)]LEALKQKLK-NH2), for which, in data set [7], the Activity entry is “Dose-dependent effect”.

As for `CCCCCCC[C@H](NC(=O)[C@H](CCC(=O)O)NC(=O)[C@H](CC(N)=O)NC(=O)[C@H](CC(C)C)NC(=O)[C@H](CCCCN)NC(=O)[C@H](CCC(=O)O)NC(=O)[C@H](CCCNC(=N)N)NC(=O)[C@H](Cc1ccccc1)NC(=O)[C@H](CCC(=O)O)NC(=O)[C@H](CC(=O)O)NC(=O)[C@H](CC(C)C)NC(=O)[C@@H](NC(=O)[C@@H]1CCCN1C(C)=O)C(C)C)C(=O)N[C@@H](CC(C)C)C(=O)N[C@@H](CCC(=O)O)C(=O)N[C@@H](C)C(=O)N[C@@H](CC(C)C)C(=O)N[C@@H](CCCCN)C(=O)N[C@@H](CCC(N)=O)C(=O)N[C@@H](CCCCN)C(=O)N[C@@H](CC(C)C)C(=O)N[C@@H](CCCCN)C(N)=O` (Ac-PVLDEFREKLNE[X1]LEALKQKLK-NH2), the Activity entry in data set [7] was “Dose-dependent effect”.

The values are drawn from ChEMBL document CHEMBL1629456, “ApoA-I mimetic peptides promote pre-β HDL formation in vivo causing remodeling of HDL and triglyceride accumulation at higher dose” (Bioorg Med Chem, 2010).
